An excerpt weighted towards active compounds, which were near 5.8% of everything screened.
KDM4C inh: blocks human GASC-1 (KDM4C) demethylase activity. inhibition, % at 12.5 µM. hit rate 0.15% among 96,000. AID 720574. GST-KDM4C 2-372, H3K9me3 peptide, LANCE TR-FRET;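 active = mean replicate inhibition above about 25%, with at least 55% of replicates also reaching it, limit read from the data, passing the limit was not always enough; inconclusive = only one of those two conditions met; inactive = neither condition met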
Target sequence (Q9H3R0 2-372 limits assumed): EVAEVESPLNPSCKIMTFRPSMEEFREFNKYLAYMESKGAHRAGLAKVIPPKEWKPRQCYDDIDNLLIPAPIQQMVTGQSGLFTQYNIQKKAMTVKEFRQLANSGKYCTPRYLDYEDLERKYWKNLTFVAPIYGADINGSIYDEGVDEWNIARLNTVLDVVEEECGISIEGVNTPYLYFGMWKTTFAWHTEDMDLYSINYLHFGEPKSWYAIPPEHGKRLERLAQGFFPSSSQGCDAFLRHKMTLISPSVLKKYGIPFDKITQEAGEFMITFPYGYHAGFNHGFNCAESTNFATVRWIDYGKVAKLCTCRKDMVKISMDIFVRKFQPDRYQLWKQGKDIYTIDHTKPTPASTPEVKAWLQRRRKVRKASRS
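Test system: N-terminal GST-fused human GASC-1 (KDM4C) fragment, residues 2-372; quantity: GASC-1 enzyme at 10 nM final in reaction; dosing: single dose; schedule: 30 min demethylation and 1 h detection at room temperature; signal: LANCE TR-FRET, excitation 340 nm, emissions 618 and 671 nm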
Pf Dd2 growth: inhibitors of Plasmodium falciparum Dd2 growth. AID 1159554. P. falciparum Dd2 growth, SYBR Green, 72 h; active compounds read low. activity change, % at 10 µM. hit rate 2.3% among 94,000; in the data active = activity change below about -80%; inconclusive = no clear call, values can overlap the other calls
IDH1 mut inh: inhibitors of human IDH1 R132H. inhibition, % at 10 µM. hit rate 0.18% among 70,000. IDH1 R132H reductase, diaphorase/resazurin fluorescence, 60 min. AID 624101. O75874; in the data active = inhibition above about 34%; inconclusive = no clear call, values can overlap the other calls; inactive = below about 11%;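 also: 0% = DMSO and 100% = no enzyme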
T cruzi growth-1: blocks T. cruzi growth in NIH3T3 culture. T. cruzi beta-gal in NIH3T3, GalScreen luminescence, 90 h. inhibition, % at 8.34 µM. hit rate 5.9% among 77,000. AID 624255;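 active = mean inhibition above about 93%, with at least 55% of replicates each passing it, limit read from the data, passing the limit was not always enough; inconclusive = only one of those two conditions holds; inactive = neither condition holds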
T cruzi growth-2: blocks T. cruzi growth in NIH3T3 host cells. shares compounds with T cruzi growth-1. T. cruzi beta-gal in NIH3T3, GalScreen luminescence, 90 h. inhibition, % at 8.35 µM. hit rate 72% among 5,600. AID 651739;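 active = mean replicate inhibition above about 95% and at least 55% of replicates individually reaching it, limit read from the data; inconclusive = only one of the two criteria is met; inactive = neither criterion is met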
T cruzi growth-3: blocks T. cruzi growth in NIH3T3 host cells; T. cruzi beta-gal in NIH3T3, GalScreen luminescence, 90 h; shares compounds with T cruzi growth-1; inhibition, % at 2.09 µM; hit rate 21% among 5,600;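 active = mean inhibition above about 95%, with at least 55% of replicates also reaching it, limit read from the data; inconclusive = meets just one of the two conditions; inactive = meets neither condition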;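 also: plate controls were neutral control median for no effect and positive control median for full effect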
3T3 cytotox: kills mouse NIH/3T3 fibroblasts | hit rate 14% among 5,600 | NIH/3T3 viability, CellTiter-Glo ATP luminescence, 90 h | shares compounds with T cruzi growth-1 | cytotoxicity (signal decrease), % at 8.35 µM;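 active = mean signal decrease across replicates above about 35% based on untreated-well scatter, with enough replicates individually passing, limit read from the data; inconclusive = no rule stated though some were filed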;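 also: 0% = median of neutral control wells and 100% = median of positive control wells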
NIH3T3 tox 2: cytotoxicity in mouse NIH/3T3 fibroblasts; shares compounds with T cruzi growth-1; NIH/3T3 viability, CellTiter-Glo ATP luminescence, 90 h; inhibition, % at 24.9 µM; hit rate 56% among 5,600;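 active = mean loss of cell viability signal at or above a set limit, and enough replicates individually reaching it; inconclusive = meets only the mean limit or only the replicate share; inactive = meets neither condition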;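 also: 0% = median of neutral control wells and 100% = median of positive control wells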
* marks the source's active call; other numbers are inactive results; u = inconclusive; x = no result shown; + = active, no number.

SMILES	KDM4C inh	Pf Dd2 growth	IDH1 mut inh	T cruzi growth-1	T cruzi growth-2	T cruzi growth-3	3T3 cytotox	NIH3T3 tox 2
O=C(C1CCCC1)N1CCCCN2[C@H](CO)[C@@H](c3ccc(C#CC4(O)CCCC4)cc3)[C@@H]2C1	x	-8.3	x	-23.1	x	x	x	x
C[C@H](CO)N1C[C@H](C)[C@@H](CN(C)S(=O)(=O)c2ccccc2)OCCCC[C@H](C)Oc2ccc(NC(=O)C3CCCCC3)cc2C1=O	0.0	-53.3	x	54.9	x	x	x	x
Cc1noc(C)c1S(=O)(=O)N(C)C[C@H]1OCCCC[C@@H](C)Oc2ccc(NC(=O)Nc3ccc4c(c3)OCO4)cc2C(=O)N([C@H](C)CO)C[C@@H]1C	0.7	0.0	0.1	103.2*	u	13.2	26.0	45.5*
CN(C)CC(=O)N1CCCCN2[C@H](C1)[C@H](c1ccc(-c3cccnc3)cc1)[C@@H]2CO	-0.4	-57.2	x	108.1*	96.7*	1.7	2.1	-0.4
COC(=O)c1ccccc1NC(=O)CSc1nnnn1-c1cccc2ccccc12	x	x	-0.7	x	x	x	x	x
C[C@H]1CN([C@@H](C)CO)C(=O)Cc2cc(NS(=O)(=O)c3ccc(F)cc3)ccc2O[C@H]1CN(C)Cc1ccccc1	-0.4	-42.2	-1.5	100.4*	99.4*	24.3	-8.5	27.7
COc1cccc(-c2ccc3c(c2)O[C@@H](CN(C)C(=O)C2CCCCC2)[C@@H](C)CN([C@H](C)CO)S3(=O)=O)c1	-2.1	-59.2	x	92.3*	98.1*	72.3	22.9	90.3*
C[C@H](CO)N1C[C@H](C)[C@H](CN(C)Cc2ccc(Oc3ccccc3)cc2)Oc2cc(-c3ccncc3)ccc2S1(=O)=O	-1.2	-75.2	5.0	123.7*	101.3*	103.8*	63.6*	64.1*
COc1ccccc1-c1ccc([C@@H]2[C@@H](C#N)N(C(=O)NC3CCCCC3)[C@@H]2CO)cc1	-2.6	-35.1	x	94.6	x	x	x	x
C/C=C/c1ccc2c(c1)O[C@@H](CN(C)Cc1ccncc1)[C@@H](C)CN([C@H](C)CO)S2(=O)=O	14.9	15.0	0.0	102.9*	96.3*	93.5	18.6	57.2*
Cc1ccccc1-c1ccc([C@@H]2[C@H]3CN(C(=O)Nc4ccc(F)cc4)CCCCN3[C@H]2CO)cc1	-1.2	11.3	x	107.0*	90.0	104.8*	u	106.1*
OC[C@@H]1[C@H](c2ccc(C3=CCCC3)cc2)[C@H]2CN(Cc3cncnc3)CCCCN12	-0.8	-26.6	x	u	88.0	69.0	13.8	45.8*
C[C@H]1CN([C@@H](C)CO)C(=O)c2cccc(NC(=O)c3ccc(-c4nccs4)cc3)c2O[C@@H]1CN(C)Cc1ccc(C(F)(F)F)cc1	-2.4	-71.2	-0.7	109.3*	94.8	87.0	-4.4	83.7*
C[C@H]1CN([C@@H](C)CO)S(=O)(=O)c2ccc(/C=C/c3ccccc3)cc2O[C@H]1CN(C)C(=O)c1ccncc1	-6.5	5.1	-0.1	105.8*	108.9*	86.2	43.6*	70.3*
Fc1ccccc1-c1nnc(SCc2nc3ccccc3[nH]2)n1-c1ccccc1	x	x	-0.1	x	x	x	x	x
Cc1c(Cl)cccc1NC(=O)CSc1nccc(=O)[nH]1	x	x	0.4	x	x	x	x	x
CCOC(=O)C1=C(C)NC(=S)NC1c1cc(I)c(OCC#N)c(OC)c1 (stereo not given)	x	x	0.2	x	x	x	x	x
C[C@@H]1CN([C@@H](C)CO)S(=O)(=O)c2ccc(-c3ccccc3)cc2O[C@H]1CN(C)C(=O)C1CCCCC1	-2.4	-49.9	x	u	97.3*	52.5	33.6	-0.2
C[C@H]1CN([C@@H](C)CO)S(=O)(=O)c2ccc(C#CCN(C)C)cc2O[C@H]1CN(C)C(=O)C1CC1	2.6	-3.7	x	89.5	x	x	x	x
C[C@@H]1CCCCO[C@H](CN(C)C(=O)c2ccccc2)[C@@H](C)CN([C@H](C)CO)C(=O)c2cc(NC(=O)Nc3ccc4c(c3)OCO4)ccc2O1	-1.9	5.7	x	23.2	x	x	x	x
CCCNC(=O)C[C@@H]1C[C@H]2c3cc(NC(=O)Nc4ccc(OC)cc4)ccc3O[C@H]2[C@@H](CO)O1	-1.1	-4.7	0.1	42.6	x	x	x	x
CN1C(=O)c2cc(NC(=O)Cc3cccs3)ccc2OC[C@H]2O[C@H](CC(=O)N[C@H]3CCN(Cc4ccccc4)C3)CC[C@@H]21	0.6	x	x	104.8*	u	65.9	-23.5	-46.5
N#C[C@@H]1[C@@H](c2ccc(-c3ccc(F)cc3)cc2)[C@@H](CO)N1S(=O)(=O)Cc1ccccc1	-1.6	-31.3	x	99.2*	97.4*	93.9	13.4	102.2*
COc1cccc(CN2CCCCN3[C@H](CO)[C@@H](c4ccc(-c5cccnc5)cc4)[C@H]3C2)c1	0.2	-55.6	x	29.9	x	x	x	x
O=C(Nc1ccccc1F)N1CCCCN2[C@H](CO)[C@H](c3ccc(-c4cccnc4)cc3)[C@@H]2C1	1.1	29.8	x	113.0*	104.8*	28.9	-3.4	10.7
SMILES	KDM4C inh	Pf Dd2 growth	IDH1 mut inh	T cruzi growth-1	T cruzi growth-2	T cruzi growth-3	3T3 cytotox	NIH3T3 tox 2
COc1ccccc1NC(=O)N1CCCCN2[C@H](CO)[C@H](c3ccc(-c4cccc(C)c4)cc3)[C@@H]2C1	-1.1	-11.1	x	u	106.6*	102.7*	4.7	u
COc1ccc(S(=O)(=O)Nc2ccc3c(c2)C(=O)N([C@H](C)CO)C[C@H](C)[C@@H](CN(C)C(=O)NC(C)C)O3)cc1	-0.2	9.8	0.4	-33.3	x	x	x	x
O=C(Nc1cccc(F)c1)N1CCCCN2[C@H](C1)[C@@H](c1ccc(-c3ccccc3F)cc1)[C@@H]2CO	-0.1	-8.9	x	100.7*	u	u	95.9*	102.4*
CC(=O)Nc1ccccc1NC(=O)COc1ccc(C(C)(C)C)cc1Br	x	x	-0.9	x	x	x	x	x
C[C@@H]1CN([C@H](C)CO)C(=O)Cc2cc(NC(=O)CCN3CCOCC3)ccc2O[C@H]1CN(C)C(=O)Nc1ccc(F)cc1	-0.2	20.2	1.8	99.2*	60.6	25.0	7.5	6.6
C[C@@H]1CCCCO[C@H](CN(C)C(=O)Nc2ccc(C(F)(F)F)cc2)[C@H](C)CN([C@H](C)CO)C(=O)c2cc(NC(=O)c3ccncc3)ccc2O1	-0.6	-43.5	x	103.4*	113.5*	50.3	-6.9	42.0*
COc1ccc(CNCCSc2nnnn2C)cc1	x	x	0.1	x	x	x	x	x
O=C(CN1CCOCC1)Nc1sc2c(c1C(=O)Nc1ccc(Br)cc1)CCCC2	x	x	0.0	x	x	x	x	x

Bioassay records as filed in PubChem.
